Assay results: ChEMBL document CHEMBL3271979, “Inhibition of solid tumors by nitrosoureas. 1. Lewis lung carcinoma” (1977)
Activity calls are given as the source filed them. The rule behind the calls is not given here.

Assays:
[1] = Antitumor activity against mouse early Lewis lung carcinoma allografted in BDF1 mouse assessed as increase in host life span at 36 mg/kg, ip administered as single dose on 1 or 2 days post-tumor implantation; type: functional; details: route intraperitoneal
In short: (§1)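 BDF1 mice (C57Blk/6 × DBA/2) implanted sc by trocar with ~40 mg Lewis lung tumor fragments from bacteriologically sterile donor tumors. Single ip dose on day 1 or 2, as a solution or suspension in water (CMC or gum acacia) or saline (HPC or Tween 80). Read-out is […]. Same-dose toxicity controls were run in nontumor-bearing mice.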

[2] = Antitumor activity against mouse early Lewis lung carcinoma allografted in BDF1 mouse assessed as increase in host life span at 24 mg/kg, ip administered as single dose on 1 or 2 days post-tumor implantation; type: functional; details: route intraperitoneal; in short: as §1
[3] = Antitumor activity against mouse early Lewis lung carcinoma allografted in BDF1 mouse assessed as time delay in tumor growth at 36 mg/kg, ip administered as single dose on 1 or 2 days post-tumor implantation; type: functional; details: route intraperitoneal
In short: (§2)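 BDF1 mice (C57Blk/6 × DBA/2) implanted sc by trocar with ~40 mg Lewis lung tumor fragments from bacteriologically sterile donors. A single ip dose was given on day 1 or 2, as a solution or suspension in water or saline with suspending agent, at ≤0.5 ml. Tumors were measured by caliper at least twice weekly, with weight = ab²/2. Delay was taken as the days for the tumor to reach 1 g.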

[4] = Antitumor activity against mouse early Lewis lung carcinoma allografted in BDF1 mouse assessed as time delay in tumor growth at 24 mg/kg, ip administered as single dose on 1 or 2 days post-tumor implantation; type: functional; details: route intraperitoneal; in short: as §2
[5] = Antitumor activity against mouse advanced Lewis lung carcinoma allografted in BDF1 mouse assessed as increase in host life span at 36 mg/kg, ip administered as single dose on 7th day post-tumor implantation; type: functional; details: route intraperitoneal
In short: (§3)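 BDF1 mice (C57Blk/6 × DBA/2) implanted sc by trocar with about 40 mg Lewis lung tumor fragments from bacteriologically sterile donors. Advanced-disease groups held tumors of about 400 mg by day 6-7, sized by caliper (w = ab²/2). Single ip injection on day 7, in water or saline vehicle, at or below the LD10 in normal mice. Tumors measured at least twice weekly.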

[6] = Antitumor activity against mouse early Lewis lung carcinoma allografted in ip dosed BDF1 mouse assessed as disease cure administered as single dose on 1 or 2 days post-tumor implantation measured for 80 days post-drug treatment; type: functional
In short: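 BDF1 mice implanted sc by trocar with ~40 mg Lewis lung fragments from sterile donor tumors. A single ip dose was given on day 1 or 2 after implant, in water or saline vehicle. Cures were scored in animals observed for at least 80 days after treatment. Drug-toxicity controls were matched non-tumor-bearing mice monitored for body weight and deaths.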

[7] = Ratio of ED50 for antitumor activity against mouse L1210 cells allografted in ip dosed mouse to LD10 for mouse
Mus musculus [8] = assay: Antitumor activity against mouse advanced Lewis lung carcinoma allografted in ip dosed BDF1 mouse assessed as disease cure administered as single dose on day 6 or 7 post-tumor implantation; type: functional, organism-based
In short: (§4)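 BDF1 mice (C57Blk/6 × DBA/2) implanted sc by trocar with Lewis lung tumor fragments of about 40 mg, taken only from bacteriologically sterile donor tumors. Mice bearing tumors of about 400 mg (day 6-7) were selected. Each received a single ip dose on day 7, at or below the LD10 in normal mice. Groups were of 10 mice. Tumor weight was taken from calipers as w = ab²/2, measured at least twice weekly. Matched non-tumor mice served as toxicity controls.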

[9] = Antitumor activity against mouse early Lewis lung carcinoma allografted in BDF1 mouse assessed as increase in host life span at 152 mg/kg, ip administered as single dose on 1 or 2 days post-tumor implantation; type: functional; details: route intraperitoneal; in short: as §1
[10] = Antitumor activity against mouse early Lewis lung carcinoma allografted in BDF1 mouse assessed as increase in host life span at 67 mg/kg, ip administered as single dose on 1 or 2 days post-tumor implantation; type: functional; details: route intraperitoneal; in short: as §1
[11] = Antitumor activity against mouse early Lewis lung carcinoma allografted in BDF1 mouse assessed as time delay in tumor growth at 152 mg/kg, ip administered as single dose on 1 or 2 days post-tumor implantation; type: functional; details: route intraperitoneal; in short: as §2
[12] = Antitumor activity against mouse early Lewis lung carcinoma allografted in BDF1 mouse assessed as time delay in tumor growth at 67 mg/kg, ip administered as single dose on 1 or 2 days post-tumor implantation; type: functional; details: route intraperitoneal; in short: as §2
[13] = Antitumor activity against mouse advanced Lewis lung carcinoma allografted in BDF1 mouse assessed as increase in host life span at 171 mg/kg, ip administered as single dose on 7th day post-tumor implantation; type: functional; details: route intraperitoneal; in short: as §3
[14] = Antitumor activity against mouse early Lewis lung carcinoma allografted in BDF1 mouse assessed as increase in host life span at 32 mg/kg, ip administered as single dose on 1 or 2 days post-tumor implantation; type: functional; details: route intraperitoneal; in short: as §1
[15] = Antitumor activity against mouse early Lewis lung carcinoma allografted in BDF1 mouse assessed as increase in host life span at 21 mg/kg, ip administered as single dose on 1 or 2 days post-tumor implantation; type: functional; details: route intraperitoneal; in short: as §1
[16] = Antitumor activity against mouse early Lewis lung carcinoma allografted in BDF1 mouse assessed as time delay in tumor growth at 32 mg/kg, ip administered as single dose on 1 or 2 days post-tumor implantation; type: functional; details: route intraperitoneal; in short: as §2
[17] = Antitumor activity against mouse early Lewis lung carcinoma allografted in BDF1 mouse assessed as time delay in tumor growth at 21 mg/kg, ip administered as single dose on 1 or 2 days post-tumor implantation; type: functional; details: route intraperitoneal; in short: as §2
Mus musculus [18] = assay: Antitumor activity against mouse advanced Lewis lung carcinoma allografted in BDF1 mouse assessed as disease cure at 33 mg/kg, ip administered as single dose on 7th day post-tumor implantation measured for 80 days post-drug treatment; type: functional, organism-based; design: dose 33 mg/kg; in short: as §4
[19] = Antitumor activity against mouse advanced Lewis lung carcinoma allografted in BDF1 mouse assessed as increase in host life span at 33 mg/kg, ip administered as single dose on 7th day post-tumor implantation; type: functional; details: route intraperitoneal; in short: as §3
Mus musculus [20] = assay: Antitumor activity against mouse advanced Lewis lung carcinoma allografted in ip dosed BDF1 mouse assessed as complete regression of established tumor administered as single dose on day 6 or 7 post-tumor implantation; type: functional, organism-based; in short: as §4
[21] = Antitumor activity against mouse advanced Lewis lung carcinoma allografted in ip dosed BDF1 mouse assessed as increase in host lifespan administered as single dose on day 6 or 7 post-tumor implantation; type: functional
In short: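 Advanced Lewis lung model: about 40 mg fragments implanted sc by trocar into BDF1 mice, and mice with tumors of about 400 mg (day 6-7) selected. Tumor weight from calipers, w = ab²/2. Agent given as one ip dose in distilled water or physiological saline. Nontumor-bearing mice received matching doses as toxicity controls.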

C[C@H]1CC[C@H](NC(=O)N(CCCl)N=O)CC1
ILS at 36 mg/kg [1]: 44%
ILS at 24 mg/kg [2]: 37%
Time [3]: 14 days
Time [4]: 6.5 days
ILS at 36 mg/kg [5]: 46%
Activity [6]: >50%
Ratio [7]: 0.4
Activity (Mus musculus [8]): Active

O=NN(CCCl)C(=O)N[C@H]1CC[C@H](NC(=O)N(CCCl)N=O)CC1
ILS at 152 mg/kg [9]: 41%
ILS at 67 mg/kg [10]: 34%
Time [11]: 4 days
Time [12]: 2 days
ILS at 171 mg/kg [13]: 146%
Activity [6]: 10%
Ratio [7]: 0.3
Activity (Mus musculus [8]): Active

O=NN(CCF)C(=O)NC1CCS(=O)(=O)CC1
ILS at 32 mg/kg [14]: 0%
ILS at 21 mg/kg [15]: 18%
Time [16]: 15 days
Time [17]: 8.3 days
Activity (Mus musculus [18]): inactive
ILS at 33 mg/kg [19]: 0%
Activity [6]: 10%
Ratio [7]: 0.3
inhibition (Mus musculus [20]): inactive
Activity (Mus musculus [8]): inactive
ILS [21]: >25%
